Measurements as given in ChEMBL document CHEMBL1146083, “Novel potent and efficacious nonpeptidic urotensin II receptor agonists” (J Med Chem, 2006).
pEC50: −log10 of the molar value. Calls of active or inactive are those of the source. The calls are words filed in the database; no cut-off is given here.

Columns and labels:
[1] = biological target: T1, Urotensin-2 receptor (Homo sapiens) (UniProt Q9UKP6); assay: (§1) Activity against human urotensin-2 receptor expressed in NIH3T3 cells; format: cell-based
T1 sequence (whole entry): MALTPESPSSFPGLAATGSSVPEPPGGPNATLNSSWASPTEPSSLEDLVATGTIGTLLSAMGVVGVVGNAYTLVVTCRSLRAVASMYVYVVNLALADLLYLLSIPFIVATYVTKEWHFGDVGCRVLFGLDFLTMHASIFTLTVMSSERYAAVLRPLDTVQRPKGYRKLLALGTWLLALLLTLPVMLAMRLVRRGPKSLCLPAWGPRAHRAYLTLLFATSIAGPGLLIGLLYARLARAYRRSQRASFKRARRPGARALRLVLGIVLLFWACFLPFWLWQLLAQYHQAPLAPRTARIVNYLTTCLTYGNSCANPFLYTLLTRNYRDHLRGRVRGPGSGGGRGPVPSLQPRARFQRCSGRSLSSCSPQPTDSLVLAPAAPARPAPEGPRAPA
Summary of the method: (§2)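 R-SAT functional agonist assay. NIH-3T3 cells grown to 80% confluence in DMEM with 10% bovine calf serum, then transfected for 18 h with human UII receptor plus β-galactosidase marker. Cells frozen, thawed and plated in DMEM with 0.4% calf serum and 30% UltraCulture onto compound. Five-day incubation in 5% CO2, then reporter read at 420 nm. Eight doses in triplicate; pEC50 averaged over 2-6 determinations; efficacy normalized to UII as 100%.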

[2] = biological target: T2, Urotensin-2 receptor (Homo sapiens, UniProt Q9UKP6); assay: as §1; format: cell-based; summary of the method: as §2
T2 sequence (Q9UKP6 whole entry): T1 sequence (whole entry)

Row | Efficacy [1] [%] | pEC50 [2] | Log EC50 [1] | Compound
1 |  |  | inactive | CN(C)CCC(NS(=O)(=O)c1ccc(-c2ccccc2)cc1)c1ccc(Cl)cc1 (configuration not stated)
2 | 105 |  |  | Cc1cccc(Cl)c1C(=O)NC(CCN(C)C)c1ccc(Cl)cc1 (configuration not stated)
3 | 106 | 6.54 |  | CN(C)CCC(NC(=O)Nc1ccc2ccccc2c1)c1ccc(Cl)cc1 (configuration not stated)
4 | 53 |  |  | CN(C)CCC(OC(=O)c1ccc(-c2ccccc2)cc1)c1ccc(Cl)cc1 (configuration not stated)
5 | 105 | 6.93 |  | CN(C)CCC(NC(=O)Nc1ccc(C(F)(F)F)cc1)c1ccc(Cl)cc1 (configuration not stated)
6 | 103 | 6.56 |  | CN(C)CCC(NC(=O)Nc1ccc(C(C)(C)C)cc1)c1ccc(Cl)cc1 (configuration not stated)
7 | 116 | 7.49 |  | CN(C)CC[C@H](NC(=O)c1ccc(-c2ccccc2)cc1)c1ccc(Cl)cc1
8 | 158 |  |  | CN(C)CCC(NC(=O)c1ccccc1)c1ccc(Cl)cc1 (configuration not stated)
9 | 49 |  |  | CN(C)CCC(OC(=O)c1ccc2ccccc2c1)c1ccc(Cl)cc1 (configuration not stated)
10 | 155 |  |  | CN(C)CCC(NC(=O)Cc1ccccc1)c1ccc(Cl)cc1 (configuration not stated)
11 | 89 | 6.28 |  | CN(C)CCC(OC(=O)Nc1ccc2ccccc2c1)c1ccc(Cl)cc1 (configuration not stated)
12 | 159 |  |  | Cc1cccc(C(=O)NC(CCN(C)C)c2ccc(Cl)cc2)c1C (configuration not stated)
13 | 58 | 6.57 |  | CN(C)CCC(OC(=O)Nc1ccc(-c2ccccc2)cc1)c1ccc(Cl)cc1 (configuration not stated)
14 | 179 | 5.70 |  | CN(C)CCC(NC(=O)NCc1ccccc1)c1ccc(Cl)cc1 (configuration not stated)
15 | 91 | 6.84 |  | CN(C)CCC(NC(=O)Nc1ccc(-c2ccccc2)cc1)c1ccc(Cl)cc1 (configuration not stated)
16 | 107 | 6.72 |  | CN(C)CCC(OC(=O)Nc1ccc(Oc2ccccc2)cc1)c1ccc(Cl)cc1 (configuration not stated)

Row | Efficacy [1] [%] | pEC50 [2] | Log EC50 [1] | Compound
17 | 112 | 5.30 |  | CO[C@@H](C(=O)N[C@H](CCN(C)C)c1ccc(Cl)cc1)c1ccccc1
18 | 165 | 6.06 |  | CO[C@@H](C(=O)N[C@@H](CCN(C)C)c1ccc(Cl)cc1)c1ccccc1
19 | 142 |  |  | Cc1c(Cl)cccc1C(=O)NC(CCN(C)C)c1ccc(Cl)cc1 (configuration not stated)
20 | 175 |  |  | Cc1ccccc1C(=O)NC(CCN(C)C)c1ccc(Cl)cc1 (configuration not stated)
21 | 146 |  |  | COc1cccc(NC(=O)NC(CCN(C)C)c2ccc(Cl)cc2)c1 (configuration not stated)
22 | 89 |  |  | CN(C)CCC(NC(=O)c1ccc(Oc2ccccc2)cc1)c1ccc(Cl)cc1 (configuration not stated)
23 | 116 |  |  | CN(C)CCC(NC(=O)c1ccc(-c2ccccc2)cc1)c1ccc(Cl)cc1 (configuration not stated)
24 | 109 | 6.39 |  | CN(C)CC[C@H](NC(=O)c1ccc2ccccc2c1)c1ccc(Cl)cc1
25 | 175 |  |  | Cc1ccccc1NC(=O)NC(CCN(C)C)c1ccc(Cl)cc1 (configuration not stated)
26 | 140 | 5.99 |  | CCc1ccccc1C(=O)N[C@@H](CCN(C)C)c1ccc(Cl)cc1
27 | 195 | 5.70 |  | COc1ccc(NC(=O)NC(CCN(C)C)c2ccc(Cl)cc2)cc1 (configuration not stated)
28 | 96 | 5.84 |  | CN(C)CC[C@@H](NC(=O)c1ccc(-c2ccccc2)cc1)c1ccc(Cl)cc1
29 | 95 |  |  | CN(C)CCC(OC(=O)c1cccc2ccccc12)c1ccc(Cl)cc1 (configuration not stated)
30 | 108 | 6.96 |  | CN(C)CCC(NC(=O)Nc1ccc(Oc2ccccc2)cc1)c1ccc(Cl)cc1 (configuration not stated)
31 | 162 |  |  | COc1ccc(C(=O)NC(CCN(C)C)c2ccc(Cl)cc2)cc1 (configuration not stated)
32 |  |  | inactive | CN(C)CCC(NS(=O)(=O)c1ccc2ccccc2c1)c1ccc(Cl)cc1 (configuration not stated)

The remaining lines, values behind:

Row | Compound | Efficacy [1] [%] | pEC50 [2] | Log EC50 [1]
33 | COc1ccc(NC(=O)OC(CCN(C)C)c2ccc(Cl)cc2)cc1 (configuration not stated) | 170 | 5.78 | 
34 | CN(C)CCC(NC(=O)c1ccc(N(C)C)cc1)c1ccc(Cl)cc1 (configuration not stated) | 150 |  | 
35 | CN(C)CCC(OC(=O)c1cc2ccccc2n1C)c1ccc(Cl)cc1 (configuration not stated) | 73 | 5.86 | 
36 | CN(C)CCC(NC(=O)c1ccc(C(F)(F)F)cc1)c1ccc(Cl)cc1 (configuration not stated) | 115 | 7.11 | 
37 | CN(C)CCC(OC(=O)Nc1ccc(C(F)(F)F)cc1)c1ccc(Cl)cc1 (configuration not stated) | 94 | 6.60 | 
38 | Cc1cccc(C(=O)OC(CCN(C)C)c2ccc(Cl)cc2)c1C (configuration not stated) | 91 | 5.94 | 
39 | Cc1cc(Br)ccc1C(=O)OC(CCN(C)C)c1ccc(Cl)cc1 (configuration not stated) | 95 |  | 
40 | Cc1ccc(COC(CCN(C)C)c2ccc(Cl)cc2)cc1 (configuration not stated) |  |  | inactive
41 | COc1ccccc1COC(CCN(C)C)c1ccc(Cl)cc1 (configuration not stated) |  |  | inactive
42 | Cc1cc(C)c(C(=O)NC(CCN(C)C)c2ccc(Cl)cc2)cc1C (configuration not stated) | 159 |  | 
43 | Cc1c(Cl)cccc1C(=O)OC(CCN(C)C)c1ccc(Cl)cc1 (configuration not stated) | 118 |  | 
44 | COc1ccc(C(=O)OC(CCN(C)C)c2ccc(Cl)cc2)cc1 (configuration not stated) | 84 | 5.66 | 
45 | Cc1ccc(C(=O)OC(CCN(C)C)c2ccc(Cl)cc2)cc1 (configuration not stated) | 56 |  | 
46 | COc1cccc(C(=O)NC(CCN(C)C)c2ccc(Cl)cc2)c1C (configuration not stated) | 179 |  | 
47 | CN(C)CCC(NC(=O)c1ccc2c(c1)OCO2)c1ccc(Cl)cc1 (configuration not stated) | 154 |  | 
48 | Cc1ccccc1NC(=O)OC(CCN(C)C)c1ccc(Cl)cc1 (configuration not stated) | 176 |  | 

Row | Compound | Efficacy [1] [%] | pEC50 [2] | Log EC50 [1]
49 | Cc1ccc(C)c(C(=O)OC(CCN(C)C)c2ccc(Cl)cc2)c1 (configuration not stated) | 86 |  | 
50 | CN(C)CCC(OC(=O)Nc1ccc(C(C)(C)C)cc1)c1ccc(Cl)cc1 (configuration not stated) | 105 | 5.74 | 
51 | Cc1cc(C)c(C(=O)OC(CCN(C)C)c2ccc(Cl)cc2)cc1C (configuration not stated) | 60 |  | 
52 | Cc1ccc(S(=O)(=O)NC(CCN(C)C)c2ccc(Cl)cc2)cc1 (configuration not stated) | 74 |  | 
53 | COc1cccc(C(=O)OC(CCN(C)C)c2ccc(Cl)cc2)c1C (configuration not stated) | 88 | 5.71 | 
54 | CCc1ccccc1C(=O)OC(CCN(C)C)c1ccc(Cl)cc1 (configuration not stated) | 128 |  | 
55 | Cc1ccc(C(=O)NC(CCN(C)C)c2ccc(Cl)cc2)c(C)c1 (configuration not stated) | 147 |  | 
56 | Cc1ccsc1C(=O)OC(CCN(C)C)c1ccc(Cl)cc1 (configuration not stated) | 119 |  | 
57 | CN(C)CCC(OC(=O)c1cn(C)c2ccccc12)c1ccc(Cl)cc1 (configuration not stated) | 104 | 5.82 | 
58 | CN(C)CCC(OC(=O)NCc1ccccc1)c1ccc(Cl)cc1 (configuration not stated) | 180 |  | 
59 | CN(C)CCC(OC(=O)c1ccc(C(F)(F)F)cc1)c1ccc(Cl)cc1 (configuration not stated) | 47 | 5.76 | 
60 | COc1cccc(NC(=O)OC(CCN(C)C)c2ccc(Cl)cc2)c1 (configuration not stated) | 136 |  | 
61 | Cc1ccccc1C(=O)OC(CCN(C)C)c1ccc(Cl)cc1 (configuration not stated) | 126 |  | 
62 | Cc1cc2c(cc1C)C(=O)OC(CCN(C)C)(c1ccc(Cl)cc1)C2 (configuration not stated) | 146 | 6.87 | 
63 | CN(C)CCC1(c2ccc(Cl)cc2)Cc2ccccc2C(=O)O1 (configuration not stated) | 133 | 5.95 | 
64 | Cc1ccc(C)c(C(=O)NC(CCN(C)C)c2ccc(Cl)cc2)c1 (configuration not stated) | 164 |  | 
